From PubChem
Hits are enriched below; roughly 0.58% of the tested compounds scored in any of these assays.
Cneo AK release = Cryptococcus neoformans lysis via adenylate kinase release | C. neoformans lysis, adenylate kinase release luminescence, 4 h; normalised: neutral wells 0, clomiphene wells 100 | lysis activity, % at 15 µM | actives 0.2% (n = 360,000);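 active = mean lysis activity across replicates of at least 80%, whatever share of replicates individually reach that level; inactive = mean lysis activity below 80%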
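Material: C. neoformans cells; Schedule: 4 h static compound exposure, 37 °C, read 1 h post-reagent; Measured by: adenylate kinase release luminescence; Read-out: signal increase indicating cell lysis; Controls: Clomiphene as positive lysis control.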
ERp5 inh = ERp5 (human) disulfide isomerase inhibition; Q15084; ERp5 insulin aggregation, absorbance 650 nm, 90 min; inhibition, % at 9.99 µM; actives 0.05% (n = 350,000); AID 651711;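 active = mean replicate inhibition above about 25%, with every replicate also reaching it, limit read from the data, passing the limit was not always enough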
Target sequence (Q15084 whole entry, looked up): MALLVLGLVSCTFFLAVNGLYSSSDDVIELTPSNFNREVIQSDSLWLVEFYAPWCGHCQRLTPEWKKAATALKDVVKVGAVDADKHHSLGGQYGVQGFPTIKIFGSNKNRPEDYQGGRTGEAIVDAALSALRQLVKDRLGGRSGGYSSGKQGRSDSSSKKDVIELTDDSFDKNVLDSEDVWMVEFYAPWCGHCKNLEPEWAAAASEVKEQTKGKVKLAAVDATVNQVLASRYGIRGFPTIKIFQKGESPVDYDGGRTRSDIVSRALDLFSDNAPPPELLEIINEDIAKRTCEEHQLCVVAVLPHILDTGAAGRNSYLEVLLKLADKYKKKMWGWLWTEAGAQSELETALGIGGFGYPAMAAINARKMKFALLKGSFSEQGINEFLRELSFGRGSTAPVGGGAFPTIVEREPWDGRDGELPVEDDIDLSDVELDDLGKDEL
PglD DTNB = inhibitors of Campylobacter jejuni PglD acetyltransferase; purified PglD enzyme, DTNB colorimetric CoA detection; inhibition, % at 12.5 µM; actives 0.098% (n = 360,000); AID 602405; in the data active = inhibition above about 16%, passing the limit was not always enough
PDI turbidity = inhibitors of human protein disulfide isomerase | P07237 | PDI insulin aggregation turbidity, A650, 90 min | inhibition, % at 10 µM | actives 0.052% (n = 350,000) | AID 588391;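 active = mean inhibition across replicates of 30% or more, whatever share of single replicates reach that level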
miR-122 sensor = miR-122 inhibition in Huh7 cells; Huh7 miR-122 Renilla luciferase sensor, 48 h; neutral wells = 0, positive control = 100; activation (reporter increase), % at 12.5 µM; actives 0.3% (n = 340,000); AID 602342;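 active = mean replicate activation score at least 90 and every replicate individually at or above 90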;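 also: higher luciferase means less miR-122 activity so hits act as miR-122 inhibitors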
PvdQ inh = blocks Pseudomonas aeruginosa PvdQ acylase activity. actives 0.063% (n = 340,000). purified PvdQ acylase, fluorescence plate reader. inhibition, % at 10 µM; in the data active = inhibition above about 30%, passing the limit was not always enough
Of the large screens only hits and unclear results are named; the others gave an inactive call; [ ] = another dose, or the depositor's remark.

COC(=O)c1ccc(/C=N/OCC(=O)NC2CCCC(C)C2C)cc1 (configuration not stated)	none (no result: ERp5 inh, PglD DTNB)
Cc1noc(C)c1NC(=O)N(C)C[C@H]1Oc2ccc(NC(=O)Cn3cnnn3)cc2C(=O)N([C@@H](C)CO)C[C@@H]1C	none (no result: PDI turbidity, PvdQ inh)
COc1ccccc1C#Cc1ccc2c(c1)O[C@H](CN(C)C(C)=O)[C@H](C)CN([C@@H](C)CO)S2(=O)=O	Cneo AK release 104 (no result: PDI turbidity, PvdQ inh)
O=C(c1ccc(F)cc1)N1C[C@H]2[C@@H](c3ccccc31)[C@@H](CO)N2C(=O)c1ccc(F)cc1	miR-122 sensor 364[16.7 µM] (no result: PDI turbidity, PvdQ inh)
COc1cccc(NC(=O)N2C[C@H](O)COC[C@H]3O[C@@H](CC(=O)NCc4ccccc4F)CC[C@@H]32)c1	Cneo AK release 118.7 (no result: PDI turbidity, PvdQ inh)
C[C@@H]1CN([C@H](C)CO)C(=O)Cc2cc(NC(=O)C3CC3)ccc2O[C@@H]1CN(C)CC1CC1	none (no result: PDI turbidity, PvdQ inh)
CC(C)n1cc(NC(=O)c2cc(-c3ccccc3)on2)cn1	miR-122 sensor 114 (no result: ERp5 inh)
C[C@@H]1CCCCO[C@@H](CN(C)S(=O)(=O)c2ccccc2)[C@@H](C)CN([C@@H](C)CO)C(=O)c2cc(NS(C)(=O)=O)ccc2O1	none (no result: PDI turbidity, PvdQ inh)
COC(=O)[C@H]1[C@H](CO)[C@H]2Cn3c(cccc3=O)[C@H]2N1C(=O)C1CCC1	none (no result: PDI turbidity, PvdQ inh)
Cc1cccc(S(=O)(=O)C(C#N)c2nc3ccccc3nc2N2CCCC2)c1 (configuration not stated)	miR-122 sensor 118.6 (no result: ERp5 inh)
O=C(NC1CCCCC1)N[C@@H]1CC[C@@H](CCNS(=O)(=O)c2ccc(Cl)cc2)O[C@H]1CO	Cneo AK release 93.6 (no result: PDI turbidity, miR-122 sensor, PvdQ inh)
O=C(c1c(O)cc(O)cc1O)C1c2c(cc(O)c3c2O[C@H](c2ccc(O)cc2)[C@@H](O)C3)OC1c1ccc(O)cc1 (some centres not stated)	PDI turbidity 53 (no result: miR-122 sensor)
CN(CC(=O)Nc1ccc(F)c(F)c1F)C(=O)c1cc(-c2ccncc2)nc2ccccc12	ERp5 inh 29.0 (no result: miR-122 sensor)
C[C@@H]1CCCCO[C@H](CN(C)S(=O)(=O)c2ccccc2)[C@@H](C)CN([C@H](C)CO)C(=O)c2cc(N(C)C)ccc2O1	none (no result: PDI turbidity, PvdQ inh)
CN(C[C@H]1N[C@@H](CO)[C@H]1c1ccc(-c2cccc(F)c2)cc1)S(C)(=O)=O	Cneo AK release 99, miR-122 sensor inconclusive (no result: PDI turbidity, PvdQ inh)
O=C(Nc1ccccc1F)N1C[C@@H]2[C@H](c3ccccc31)[C@@H](CO)N2C(=O)C1CCCC1	miR-122 sensor 130[16.7 µM] (no result: PDI turbidity, PvdQ inh)
C[C@H](O)C#Cc1ccc([C@H]2[C@H](CO)N3CCCCN(CC4CCOCC4)C[C@@H]23)cc1	Cneo AK release 97.9 (no result: PDI turbidity, PvdQ inh)
CN1CCc2c(sc(N)c2C(=O)c2ccc(Cl)cc2)C1	Cneo AK release 164
Cc1cc(C(=O)Nc2ccc3c(c2)C(=O)N(C)[C@H]2CC[C@@H](CC(=O)N[C@@H](C)c4ccccc4)O[C@H]2CO3)no1	Cneo AK release 99.7 (no result: PDI turbidity, PvdQ inh)
Brc1ccc(-c2nnc(-c3ccco3)o2)cc1	PvdQ inh 90.1 (no result: Cneo AK release, ERp5 inh, PglD DTNB)
COC(=O)c1ccc(COc2ccccc2/C=C(\C#N)C(=O)Nc2ccc(C)cc2)cc1	none (no result: ERp5 inh)
O=C(CN1C(=O)NC2(CCCC2)C1=O)Nc1cc(C(F)(F)F)ccc1N1CCCCC1	ERp5 inh 34.2
O=C(COC(=O)c1ccccc1)c1ccc(S(=O)(=O)N2CCCCC2)cc1	none
C[C@H](CO)N1C[C@H](C)[C@H](CN(C)S(=O)(=O)c2ccccc2)Oc2ccc(NS(=O)(=O)c3ccc(F)cc3)cc2C1=O	Cneo AK release 104.1 (no result: ERp5 inh, PDI turbidity, PvdQ inh)
C[C@@H]1CN([C@H](C)CO)C(=O)c2cccc(NS(C)(=O)=O)c2O[C@@H]1CN(C)CC1CCCCC1	none (no result: PDI turbidity, PvdQ inh)
CNC(=O)C[C@@H]1CC[C@@H]2[C@H](COC[C@@H](O)CN2C(=O)Nc2ccc3c(c2)OCO3)O1	Cneo AK release 113.2 (no result: PDI turbidity, PvdQ inh)
COCC(=O)N(C)C[C@H]1Oc2ncc(C#CCC3CCCC3)cc2C(=O)N([C@H](C)CO)C[C@H]1C	none (no result: PDI turbidity, PvdQ inh)
CCOc1ccc(C(=O)Nc2cccc(C)n2)cc1	PvdQ inh 51.2 (no result: ERp5 inh)
Cc1cccc(NC(=O)CNC(=O)c2ccc3c(c2)OCO3)n1	none
C[C@@H]1CCCCO[C@@H](CN(C)Cc2ccncc2)[C@@H](C)CN([C@H](C)CO)C(=O)c2cc(NC(=O)c3ccncc3)ccc2O1	Cneo AK release 93 (no result: PDI turbidity, PvdQ inh)
O=C1CCCS(=O)(=O)c2ccccc21	miR-122 sensor 171.5
C[C@@H]1CN([C@@H](C)CO)C(=O)c2cc(-c3cccc(C#N)c3)cnc2O[C@H]1CN(C)Cc1cncnc1	ERp5 inh 83.8 (no result: PDI turbidity, PvdQ inh)
O=C(C[C@H]1C[C@H]2c3cc(NC(=O)C4CCC4)ccc3O[C@H]2[C@@H](CO)O1)NCc1ccncc1	none (no result: PDI turbidity, PvdQ inh)
C[C@@H]1CCCCO[C@H](CN(C)Cc2ccc3c(c2)OCO3)[C@H](C)CN([C@H](C)CO)C(=O)c2cc(NC(=O)Nc3cccc4ccccc34)ccc2O1	Cneo AK release 88 (no result: ERp5 inh, PDI turbidity, PvdQ inh)
CC(=O)C[C@H]1c2cc(C(F)(F)F)ccc2S(=O)(=O)N1Cc1ccccc1	none (no result: miR-122 sensor)
CCC(=O)N(C)C[C@@H]1Oc2cc(-c3ccc(C)cc3)ccc2S(=O)(=O)N([C@H](C)CO)C[C@@H]1C	none (no result: ERp5 inh, PDI turbidity, PvdQ inh)
CCCCn1c(NC(=O)c2ccc(Br)o2)c(S(=O)(=O)c2ccccc2)c2nc3ccccc3nc21	miR-122 sensor 165.1 (no result: ERp5 inh)
CNC(=O)C[C@@H]1CC[C@H]2[C@@H](COC[C@H](O)CN2C(=O)Nc2ccc3c(c2)OCO3)O1	Cneo AK release 89.1 (no result: PDI turbidity, PvdQ inh)
COc1ccc(S(=O)(=O)Nc2ccc3c(c2)C(=O)N([C@H](C)CO)C[C@@H](C)[C@H](CN(C)C(=O)Nc2ccc(C(F)(F)F)cc2)O3)cc1	none (no result: ERp5 inh, PDI turbidity, PvdQ inh)
C[C@H](CO)N1C[C@H](C)[C@H](CN(C)S(=O)(=O)c2ccc(F)cc2)Oc2ccc(NS(=O)(=O)c3ccc(Cl)cc3)cc2C1=O	Cneo AK release 101.8 (no result: PDI turbidity, PvdQ inh)
CCS(=O)(=O)NCC[C@@H]1CC[C@@H](NS(=O)(=O)c2cccc(F)c2)[C@@H](CO)O1	Cneo AK release 98.3 (no result: PDI turbidity, miR-122 sensor, PvdQ inh)
CCC(=O)N(C)C[C@@H]1Oc2cc(C#CC(C)(C)O)ccc2S(=O)(=O)N([C@@H](C)CO)C[C@H]1C	Cneo AK release 93 (no result: PDI turbidity, PvdQ inh)
CCN(CC)S(=O)(=O)c1ccc(N2CCOCC2)c(NS(=O)(=O)c2ccc(C(C)C)cc2)c1	miR-122 sensor 105.8
COCCNC(=O)CSc1nc2ccccc2c(=O)n1CC1CCCO1 (configuration not stated)	miR-122 sensor 285.9 (no result: ERp5 inh)
C[C@H]1CCCCO[C@H](CN(C)C(=O)c2ccncc2)[C@@H](C)CN([C@@H](C)CO)C(=O)c2cc(NC(=O)Cc3ccccc3)ccc2O1	Cneo AK release 113 (no result: PDI turbidity, PvdQ inh)
CCCNC(=O)C[C@@H]1CC[C@H]2[C@@H](COC[C@H](O)CN2C(=O)Nc2ccc3c(c2)OCO3)O1	none (no result: PDI turbidity, PvdQ inh)
O=C(CSc1nc2ccccc2c(=O)n1CC1CCCO1)NCC1CCCO1 (configuration not stated)	none
N#Cc1ccccc1NC(=O)CN1C(=O)NC2(CCCC2)C1=O	none
